Data: ChEMBL document CHEMBL2390928
Calls of active or inactive are those of the source. The rule behind the calls is not given here.

Experiments:
[1] = Induction of interphase microtubule depolymerization in rat A10 cells after 18 to 24 hrs by indirect immunofluorescence assay; type: cell-based
Outline: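 Rat aortic smooth muscle A-10 cells are treated for 18 h, fixed in cold methanol, and stained for microtubules with a β-tubulin antibody by indirect immunofluorescence. […] It is computed per experiment over a wide concentration range, from at least 3 independent experiments, and reported as mean ± SD.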

HeLa [2] = assay: Cytotoxicity against human HeLa cells assessed as growth inhibition after 48 hrs by SRB assay; type: functional, cell-based
SK-OV-3 [3] = assay: Cytotoxicity against human SKOV3 cells assessed as growth inhibition after 48 hrs by SRB assay; type: functional, cell-based; settings: SK-OV-3, 48 h
MOLT-4 = assay: Growth inhibition of human MOLT4 cells; type: functional
HL-60(TB) = assay: Growth inhibition of human HL-60(TB) cells; type: functional
K562 = assay: Growth inhibition of human K562 cells; type: functional
CCRF-CEM = assay: Growth inhibition of human CCRF-CEM cells; type: functional
MDA-MB-435 [4] = assay: Cytotoxicity against human MDA-MB-435 cells assessed as growth inhibition after 48 hrs by SRB assay; type: functional, cell-based; settings: MDA-MB-435, 48 h
Bos taurus = species: Bos taurus; assay: Displacement of [3H]-colchicine from bovine brain tubulin at 5 uM after 10 mins relative to control
Outline: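 Electrophoretically homogeneous bovine brain tubulin, 1.0 µM, incubated 10 min at 37 °C with 5.0 µM [3H]colchicine and 5.0 µM inhibitor; colchicine binding inhibition expressed as percent ± SD.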

[5] = Inhibition of bovine brain tubulin assembly after 20 mins by spectrophotometric analysis; set-up: species or system Bos taurus
Outline: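 Electrophoretically homogeneous bovine brain tubulin is used at 10 µM (1.0 mg/mL) with varying inhibitor concentrations. After 15 min preincubation at 30 °C, 0.4 mM GTP is added.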

MDA-MB-435 [6] = assay: Cell cycle arrest in human MDA-MB-435 cells assessed as increase in accumulation at G2/M phase at 44.1 to 73.5 nM after 18 hrs by FACS flow cytometric analysis; type: functional, cell-based
Outline: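 Cells harvested, stained with Krishan's reagent (propidium iodide), analysed by flow cytometry; propidium iodide intensity plotted against event count to give cell cycle distribution.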

MDA-MB-468 = assay: Growth inhibition of human MDA-MB-468 cells; type: functional
BT-549 = assay: Growth inhibition of human BT549 cells; type: functional
Hs-578T = assay: Growth inhibition of human Hs578T cells; type: functional
MCF7 = assay: Growth inhibition of human MCF7 cells; type: functional
MDA-MB-231 = assay: Growth inhibition of human MDA-MB-231 cells; type: functional
DU-145 = assay: Growth inhibition of human DU145 cells; type: functional
PC-3 = assay: Growth inhibition of human PC3 cells; type: functional
TK-10 = assay: Growth inhibition of human TK10 cells; type: functional
UO-31 = assay: Growth inhibition of human UO31 cells; type: functional
SN12C = assay: Growth inhibition of human SN12C cells; type: functional
RXF 393 = assay: Growth inhibition of human RXF393 cells; type: functional
ACHN = assay: Growth inhibition of human ACHN cells; type: functional
A498 = assay: Growth inhibition of human A498 cells; type: functional
786-0 = assay: Growth inhibition of human 786-0 cells; type: functional
[7] = Growth inhibition of human NCI-ADR-RES cells; type: functional
SK-OV-3 [8] = assay: Growth inhibition of human SKOV3 cells; type: functional
OVCAR-8 = assay: Growth inhibition of human OVCAR8 cells; type: functional
OVCAR-5 = assay: Growth inhibition of human OVCAR5 cells; type: functional
OVCAR-3 = assay: Growth inhibition of human OVCAR3 cells; type: functional
OVCAR-4 = assay: Growth inhibition of human OVCAR4 cells; type: functional
UACC-62 = assay: Growth inhibition of human UACC62 cells; type: functional
SK-MEL-28 = assay: Growth inhibition of human SK-MEL-28 cells; type: functional
SK-MEL-5 = assay: Growth inhibition of human SK-MEL-5 cells; type: functional
SK-MEL-2 = assay: Growth inhibition of human SK-MEL-2 cells; type: functional
MDA-MB-435 [9] = assay: Growth inhibition of human MDA-MB-435 cells; type: functional
Malme-3M = assay: Growth inhibition of human MALME-3M cells; type: functional
M14 = assay: Growth inhibition of human M14 cells; type: functional
LOX IMVI = assay: Growth inhibition of human LOXIMVI cells; type: functional
U-251 = assay: Growth inhibition of human U251 cells; type: functional
SNB-19 = assay: Growth inhibition of human SNB19 cells; type: functional
SNB-75 = assay: Growth inhibition of human SNB75 cells; type: functional
SF-539 = assay: Growth inhibition of human SF539 cells; type: functional
SF-295 = assay: Growth inhibition of human SF295 cells; type: functional
SW-620 = assay: Growth inhibition of human SW620 cells; type: functional
SF-268 = assay: Growth inhibition of human SF268 cells; type: functional
KM12 = assay: Growth inhibition of human KM12 cells; type: functional
HT-29 = assay: Growth inhibition of human HT-29 cells; type: functional
HCT-116 = assay: Growth inhibition of human HCT116 cells; type: functional
HCT-15 = assay: Growth inhibition of human HCT15 cells; type: functional
[10] = Growth inhibition of human HCC2998 cells; type: functional; settings: HCC 2998
COLO 205 = assay: Growth inhibition of human COLO205 cells; type: functional
NCI-H522 = assay: Growth inhibition of human NCI-H522 cells; type: functional
NCI-H322M = assay: Growth inhibition of human NCI-H322M cells; type: functional
NCI-H460 = assay: Growth inhibition of human NCI-H460 cells; type: functional
NCI-H23 = assay: Growth inhibition of human NCI-H23 cells; type: functional
NCI-H226 = assay: Growth inhibition of human NCI-H226 cells; type: functional
HOP-62 = assay: Growth inhibition of human HOP62 cells; type: functional
HOP-92 = assay: Growth inhibition of human HOP92 cells; type: functional
[11] = Growth inhibition of human EKVX cells; type: functional
A549 = assay: Growth inhibition of human A549 cells; type: functional
SR = assay: Growth inhibition of human SR cells; type: functional
RPMI-8226 = assay: Growth inhibition of human RPMI8226 cells; type: functional
[12] = Ratio of EC50 for induction of microtubule depolymerization in rat A10 cells to IC50 for human MDA-MB-435 cells
Outline: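 This ratio divides the A-10 EC50 by the MDA-MB-435 melanoma IC50. […] The IC50 is from the sulforhodamine B proliferation assay, 3–5 independent experiments.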

HeLa [13] = assay: Resistance ratio of IC50 for human HeLa cells expressing beta-3 tubulin to IC50 for human HeLa cells; type: functional
Outline: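 HeLa WT βIII cells are HeLa cells transfected with the βIII-tubulin gene. IC50 in this line and in parental HeLa is taken from the sulforhodamine B assay (3–5 independent experiments). Rr is the βIII-line IC50 divided by the parental HeLa IC50.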

SK-OV-3 [14] = assay: Resistance ratio of IC50 for human SKOV3 cells expressing MDR1 to IC50 for human SKOV3 cells; type: functional
Outline: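 Relative resistance (Rr) is the IC50 in Pgp-expressing SK-OV-3 MDR-1-6/6 cells divided by the IC50 in parental SK-OV-3 cells.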

Structure (SMILES): COc1ccc(/C=C\c2cc(OC)c(OC)c(OC)c2)cc1O [COMBRETASTATIN A4]
- EC50 [1]: 13 nM
- IC50 (HeLa [2]): 4.7 nM
- IC50 (SK-OV-3 [3]): 9.7 nM

Structure (SMILES): CC(=O)O[C@H]1C(=O)[C@@]2(C)[C@H]([C@H](OC(=O)c3ccccc3)[C@]3(O)C[C@H](OC(=O)[C@H](O)[C@@H](NC(=O)c4ccccc4)c4ccccc4)C(C)=C1C3(C)C)[C@]1(OC(C)=O)CO[C@@H]1C[C@@H]2O [PACLITAXEL]
- IC50 (SK-OV-3 [3]): 4.4 nM

Structure (SMILES): COc1ccc(N(C)c2nc(N)nc3[nH]c4ccccc4c23)cc1
- GI50 (MOLT-4): 47.7 nM
- GI50 (HL-60(TB)): 32.2 nM
- GI50 (K562): < 10 nM
- GI50 (CCRF-CEM): 41.1 nM
- EC50 [1]: 105 nM
- IC50 (MDA-MB-435 [4]): 14.7 nM
- inhibition (Bos taurus): 84%
- IC50 [5]: 1400 nM
- IC50 (HeLa [2]): 21.3 nM
- IC50 (SK-OV-3 [3]): 27.6 nM
- Activity (MDA-MB-435 [6]): Active
- GI50 (MDA-MB-468): 26.9 nM
- GI50 (BT-549): 94.5 nM
- GI50 (Hs-578T): 11.5 nM
- GI50 (MCF7): 16.4 nM
- GI50 (MDA-MB-231): 64.6 nM
- GI50 (DU-145): 31.4 nM
- GI50 (PC-3): 44.3 nM
- GI50 (TK-10): 56.2 nM
- GI50 (UO-31): 53.7 nM
- GI50 (SN12C): 80.1 nM
- GI50 (RXF 393): 16.9 nM
- GI50 (ACHN): 89.6 nM
- GI50 (A498): 15.8 nM
- GI50 (786-0): 49 nM
- GI50 [7]: 11.5 nM
- GI50 (SK-OV-3 [8]): 29.9 nM
- GI50 (OVCAR-8): 42.3 nM
- GI50 (OVCAR-5): 51.2 nM
- GI50 (OVCAR-3): 12.9 nM
- GI50 (OVCAR-4): 52.7 nM
- GI50 (UACC-62): 27 nM
- GI50 (SK-MEL-28): < 10 nM
- GI50 (SK-MEL-5): 32.3 nM
- GI50 (SK-MEL-2): 19.7 nM
- GI50 (MDA-MB-435 [9]): < 10 nM
- GI50 (Malme-3M): 304 nM
- GI50 (M14): 16.6 nM
- GI50 (LOX IMVI): 68.4 nM
- GI50 (U-251): 37.3 nM
- GI50 (SNB-19): 50.9 nM
- GI50 (SNB-75): 12.7 nM
- GI50 (SF-539): 24.2 nM
- GI50 (SF-295): 26 nM
- GI50 (SW-620): 19 nM
- GI50 (SF-268): 37.7 nM
- GI50 (KM12): 13.2 nM
- GI50 (HT-29): 31 nM
- GI50 (HCT-116): 29.8 nM
- GI50 (HCT-15): 26.1 nM
- GI50 [10]: 23.6 nM
- GI50 (COLO 205): 25.8 nM
- GI50 (NCI-H522): < 10 nM
- GI50 (NCI-H322M): 64.2 nM
- GI50 (NCI-H460): 30 nM
- GI50 (NCI-H23): 31.8 nM
- GI50 (NCI-H226): 133 nM
- GI50 (HOP-62): 40 nM
- GI50 (HOP-92): 242 nM
- GI50 [11]: 16.7 nM
- GI50 (A549): 36.4 nM
- GI50 (SR): < 10 nM
- GI50 (RPMI-8226): 41.1 nM

Structure (SMILES): CCOc1ccc(N(C)c2nc(N)nc3[nH]c4ccccc4c23)cc1
- Ratio [12]: 6.5
- EC50 [1]: 83 nM
- IC50 (MDA-MB-435 [4]): 14.4 nM
- inhibition (Bos taurus): 82%
- IC50 [5]: 1700 nM
- Ratio IC50 (HeLa [13]): 0.8
- IC50 (HeLa [2]): 23.1 nM
- Ratio IC50 (SK-OV-3 [14]): 1.3
- IC50 (SK-OV-3 [3]): 23 nM

Structure (SMILES): CCN(c1ccc(OC)cc1)c1nc(N)nc2[nH]c3ccccc3c12
- Ratio [12]: 8.4
- EC50 [1]: 198 nM
- IC50 (MDA-MB-435 [4]): 23.5 nM
- inhibition (Bos taurus): 76%
- IC50 [5]: 1700 nM
- Ratio IC50 (HeLa [13]): 1.4
- IC50 (HeLa [2]): 32.8 nM
- Ratio IC50 (SK-OV-3 [14]): 1.4
- IC50 (SK-OV-3 [3]): 53 nM

Structure (SMILES): COc1ccc(N(C)c2nc(C)nc3[nH]ccc23)cc1
- inhibition (Bos taurus): 70%
- IC50 [5]: 2600 nM
